M5 ag = human M5 muscarinic receptor agonists, primary screen, CHO-K1 cells, Fluo-8 calcium fluorescence; activation, % at 3 µM; Muscarinic acetylcholine receptor M5 (Homo sapiens), P08912; 360,000 compounds, 0.19% hits; CHO-K1 hM5 cells; 0% DMSO wells, 100% maximal acetylcholine response;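 active = activation above the run's mean over test compounds plus 3 SD, cut at about 23% in these data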;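 note: signal is peak over basal fluorescence ratio across the kinetic read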
Target sequence (P08912 whole entry, looked up): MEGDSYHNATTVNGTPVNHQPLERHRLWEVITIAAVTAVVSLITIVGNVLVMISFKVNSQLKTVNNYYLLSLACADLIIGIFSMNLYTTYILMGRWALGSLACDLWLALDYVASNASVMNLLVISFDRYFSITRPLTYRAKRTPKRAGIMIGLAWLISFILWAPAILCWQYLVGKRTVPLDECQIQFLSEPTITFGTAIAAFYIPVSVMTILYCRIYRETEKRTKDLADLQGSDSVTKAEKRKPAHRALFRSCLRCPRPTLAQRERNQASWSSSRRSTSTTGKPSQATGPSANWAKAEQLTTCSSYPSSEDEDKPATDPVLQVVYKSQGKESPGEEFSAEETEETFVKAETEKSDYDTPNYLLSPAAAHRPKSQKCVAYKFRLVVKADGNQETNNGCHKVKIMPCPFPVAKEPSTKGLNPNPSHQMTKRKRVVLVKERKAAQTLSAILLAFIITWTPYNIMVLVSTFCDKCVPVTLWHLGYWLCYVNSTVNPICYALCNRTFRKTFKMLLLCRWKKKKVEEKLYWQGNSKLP
M1 antag = human M1 muscarinic receptor antagonists, primary screen, CHO-K1 cells, Fluo-8 calcium fluorescence, 1536-well; CHO-K1 hM1, ACh EC80 antagonist; inhibition, % at 3 µM; 360,000 compounds, 1.3% hits;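 active = percent inhibition above its own plate's cutoff, namely the mean of that plate's compound wells plus 3 SD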;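 note: peak over basal fluorescence ratio during 140 s after agonist addition; 0% = ACh EC80 plus DMSO and 100% = DMSO alone without agonist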
M5 PAM = human M5 muscarinic receptor positive allosteric modulators, primary screen, CHO-K1 cells, Fluo-8 calcium fluorescence. Muscarinic acetylcholine receptor M5 (Homo sapiens), P08912. CHO-K1 hM5, ACh EC20 PAM; 0% = ACh EC20, 100% = ACh EC100. activation, % at 3 µM. 360,000 compounds, 0.3% hits;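 active = activation above the run cutoff, the mean activation of all test compounds plus 3 SD, cut at about 18% in these data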
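System – CHO-K1 hM5 cells · Compound – 3 µM, single dose · Incubation – compound preincubation 140 s before EC20 acetylcholine addition · Technique – Fluo-8 calcium fluorescence · Measure – Max/basal fluorescence ratio as % of EC20–EC100 ACh window · Benchmarks – low control EC20 acetylcholine (0%), high control EC100 acetylcholine (100%) · Replication – singlicate, one well per test compound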
CHRM1 PAM = human M1 muscarinic receptor positive allosteric modulators, primary screen, CHO-K1 cells, Fluo-8 calcium fluorescence, 1536-well; Muscarinic acetylcholine receptor M1 (Homo sapiens), P11229; CHO-K1 hM1, ACh EC20; 0% = ACh EC20, 100% = maximal ACh; activation, % at 3 µM; 360,000 compounds, 0.088% hits; in the data active = activation above about 19%, passing the limit was not always enough
M1 ag = human M1 muscarinic receptor agonists, primary screen, Fluo-8 calcium fluorescence, CHO-K1 cells, HTS; Muscarinic acetylcholine receptor M1 (Homo sapiens), P11229; CHO-K1 hM1, agonist mode; 0% DMSO, 100% acetylcholine EC100; activation, % at 3 µM; 360,000 compounds, 0.33% hits;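 active = activation above the run's mean compound activation plus 3 SD, cut at about 16% in these data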;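 note: peak over basal fluorescence ratio within a 140 s kinetic read after compound addition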
CHRM5 antagonist = human M5 muscarinic receptor antagonists, primary screen, CHO cells, Fluo-8 calcium fluorescence | Muscarinic acetylcholine receptor M5 (Homo sapiens), P08912 | CHO-hM5 cells, ACh EC80 | inhibition, % at 3 µM | 360,000 compounds, 0.59% hits;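 active = inhibition above a per-plate cutoff, the mean of that plate's test compounds plus 3 SD, cut at about 27% in these data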;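 note: 0% = acetylcholine EC80 with DMSO and 100% = DMSO without agonist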
* marks the source's active call; other numbers are inactive results; . = no result shown; ! = not active in a repeat. The list is not random: actives were taken first. Their share in the collection is about 2.1%.

SMILES	M5 ag	M1 antag	M5 PAM	CHRM1 PAM	M1 ag	CHRM5 antagonist
CN(C)c1cc[n+](CC(=O)Nc2ccc(Oc3ccccc3)cc2)cc1	-12	64*	-14	-36	-15	11
O=C1c2ccccc2C(=Cc2cccnc2)c2ccccc21	-1	-3	3	-2	-7	0
CC(=O)/C(C[N+]1(C)CCCCC1)=N\O	-8	6	-23	-5	-7	43*
COCCCn1c(SCC(N)=O)nnc1-c1ccccc1	1	10	-4	-3	-3	1
CN(C)c1ccc(/C=C(\C#N)C(=O)c2ccccc2)cc1	63*	76*	-21	-35	125*	40*
Cc1cc(OCCCC(=O)Nc2cccc(-n3cnnn3)c2)ccc1Cl	6	34	-17	-17	1	27*
Cc1nnc(N(CCC#N)CCC#N)s1	0	-1	-1	4	-3	7
CCN(CC)CCOC(=O)c1ccc(NC(=O)C2(c3ccccc3)CCCC2)cc1	-15	46*	-41	-19	-5	36*
CS(=O)(=O)NCCNc1cc(Cl)ccc1[N+](=O)[O-]	-1	-4	-4	8	-8	0
COc1cc(/C=C2/SC(=S)N(c3c(C)n(C)n(-c4ccccc4)c3=O)C2=O)ccc1O	29*	3	-16	-8	-5	18
CSc1nc(SC(C)C(=O)O)c2c3c(sc2n1)COC(C)(C)C3 (configuration not stated)	-2	-9	7	8	-3	2
Cc1ccc(N(Cc2cc3ccc(C)cc3[nH]c2=O)S(=O)(=O)c2ccccc2)c(C)c1	-4	-8	-1	7	-2	-2
Nc1c(C(=O)c2ccc(Cl)cc2)sc2nsc(SCCN3CCOCC3)c12	9	-9	-7	5	2	6
COc1ccc(C(=O)Nc2ccc([N+](=O)[O-])cn2)c(OC)c1	-1	-4	20*	10	-4	11
O=C(c1ccco1)N1CCN(Cc2nnc(-c3ccccc3F)o2)CC1	-3	8	3	-1	-3	4
CN(c1cccc(NC(=O)c2ccc(N(C)S(=O)(=O)c3ccccc3)cc2)c1)S(C)(=O)=O	9	28*	-16	-35	-5	11
CCOC(=O)C1CCCCN1C(=O)CCn1nnnc1CN1CCOCC1 (configuration not stated)	0	5	3	-1	-3	-11
COc1cccc(N2C(=O)N(c3ccccc3Cl)C3CS(=O)(=O)CC32)c1 (configuration not stated)	-3	8	-1	1	-4	-5
CCC(C)Sc1cc(-c2nc3ccc(C)cn3c2NCc2ccccc2)ccc1OC (configuration not stated)	-2	63*	-39	-29	-6	29*!
Cc1ccccc1Cn1cc(NC(=O)c2cc(C3CC3)on2)cn1	-2	-3	1	1	-4	-2
CCn1c(CNc2ccccc2Cl)nnc1SCCN1CCCCC1	-8	51*	-7	-21	-4	1
O=C(CC1SC(=Nc2ccccc2)N(CCCO)C1=O)Nc1ccc(Cl)cc1 (configuration not stated)	2	30*	-13	-10	1	24
O=C(CSc1nc(=O)n(CCCN2CCOCC2)c2c1CCCC2)Nc1ccc(F)cc1	-2	31*	-4	-4	-7	6
O=[N+]([O-])c1c(NCCCO)cc(Sc2nc3ccccc3s2)c2nonc12	0	33*	-16	-13	-6	32*
CCC1(c2ccc(F)cc2)NC(=O)N(CC(=O)c2cc(C)n(C3CC3)c2C)C1=O (configuration not stated)	25*	7	-2	1	30*	10
SMILES	M5 ag	M1 antag	M5 PAM	CHRM1 PAM	M1 ag	CHRM5 antagonist
CN(CCO)S(=O)(=O)c1ccc2c(c1)C(=NN)c1cc(S(=O)(=O)N(C)CCO)ccc1-2	-5	-4	-2	2	-4	1
COc1ccc(-c2oc(NC(=O)CCl)c(C#N)c2-c2ccc(OC)cc2)cc1	2	46*	10	12	7	-3
CC(=O)Nc1ccc(OCC(=O)Nc2ccc(Cl)c(S(=O)(=O)N3CCOCC3)c2)cc1	6	37*	-16	-26	4	26
Clc1cccc(COn2c(-c3ccc(Cl)cc3Cl)nc3ncccc32)c1	-7	2	-6	-8	-5	4
N#CC1=C(N)Oc2cc(O)ccc2C1c1ccc(Br)s1 (configuration not stated)	29*	-17	-21	3	13	9
O=C(O)c1cccc(CN2C(=O)SC(Nc3ccccc3)C2=O)c1 (configuration not stated)	-1	-16	2	5	-2	-5
COc1ccc(C/C(N)=N/OC(=O)Cc2ccccc2)cc1OC	0	-9	3	5	-5	-7
CCOC(=O)C1CCCN(C(=S)Nc2ccc(OC)cc2)C1 (configuration not stated)	34*	58*	-18	-17	57*	7
O=C(O)/C=C/C(=O)N1CCN(S(=O)(=O)c2cc(C(F)(F)F)ccc2Cl)CC1	-1	5	-2	4	-1	11
Cc1ccc(C)n1-c1ccc(C(=O)NN)cc1	0	7	21*	-6	1	8
CSCC(=O)N1CCC(n2nccc2NC(=O)c2ccc3c(c2)OCO3)CC1	-2	-19	0	18	1	2
C=CCn1c(=N)n(CC(O)c2ccco2)c2ccccc21 (configuration not stated)	-2	6	29*	2	-5	8
CCn1cc(C2=NC(C(C)C)CO2)c2ccccc21 (configuration not stated)	-3	12	-7	-14	-12	7
CC(=O)N1c2ccccc2Sc2ccccc21	-19	-12	-9	16	-7	17
Cc1cc(SCC(=O)NC2CC2)nc2ccccc12	4	-3	-2	6	0	-1
Cc1ccc(C(=O)Sc2cccccc2=O)cc1	3	33*	-7	-3	2	42*
CN(Cc1ccccc1F)c1ncnc2sccc12	2	-2	-1	1	0	-7
Cc1cc(C)c2nc(NNC(=O)c3ccc(S(=O)(=O)N4CCc5ccccc5C4)cc3)sc2c1	59*	0	-21	-3	-2	2
Clc1ccc2nc3ccccc3cc2c1	-5	-7	-2	2	-6	18

Screening results as filed in PubChem BioAssay.
